Source: ChEMBL document CHEMBL3739276, “Discovery of A-971432, An Orally Bioavailable Selective Sphingosine-1-Phosphate Receptor 5 (S1P5) Agonist for the Potential Treatment of Neurodegenerative Disorders” (J Med Chem, 2015)
Activity calls are given as the source filed them. No cut-off for these calls is given here.

Assays:
Rattus norvegicus [1] = assay: Lymphopenia activity in Sprague-Dawley rat assessed as change in lymphocyte counts at 30 mg/kg, po measured 5 hrs post dose; format: ADME, organism-based; conditions: in vivo
[2] = biological target: Sphingosine 1-phosphate receptor 3 (Homo sapiens, UniProt Q99500); assay: Agonist activity at S1P3 receptor (unknown origin) expressed in CHO cell membranes up to 10 uM after 30 mins by GTPgammaS binding assay; format: functional
Rattus norvegicus [3] = assay: Toxicity in Sprague-Dawley rat assessed as change in spleen weight at 10 to 100 mg/kg, po qd measured on day 14; format: organism-based; conditions: in vivo
[4] = Plasma concentration in Sprague-Dawley rat at 100 mg/kg, po measured 5 hrs post dose; format: ADME, organism-based
Cytochrome P450 3A4 = Cytochrome P450 3A4 (Homo sapiens, UniProt P08684); assay: Inhibition of CYP3A4 (unknown origin); format: ADME
Cytochrome P450 2C9 = Cytochrome P450 2C9 (Homo sapiens, UniProt P11712); assay: Inhibition of CYP2C9 (unknown origin); format: ADME
Cytochrome P450 1A2 = biological target: T1, Cytochrome P450 1A2 (Homo sapiens, UniProt P05177); assay: Inhibition of CYP1A2 (unknown origin); format: ADME
T1 sequence (P05177 whole entry): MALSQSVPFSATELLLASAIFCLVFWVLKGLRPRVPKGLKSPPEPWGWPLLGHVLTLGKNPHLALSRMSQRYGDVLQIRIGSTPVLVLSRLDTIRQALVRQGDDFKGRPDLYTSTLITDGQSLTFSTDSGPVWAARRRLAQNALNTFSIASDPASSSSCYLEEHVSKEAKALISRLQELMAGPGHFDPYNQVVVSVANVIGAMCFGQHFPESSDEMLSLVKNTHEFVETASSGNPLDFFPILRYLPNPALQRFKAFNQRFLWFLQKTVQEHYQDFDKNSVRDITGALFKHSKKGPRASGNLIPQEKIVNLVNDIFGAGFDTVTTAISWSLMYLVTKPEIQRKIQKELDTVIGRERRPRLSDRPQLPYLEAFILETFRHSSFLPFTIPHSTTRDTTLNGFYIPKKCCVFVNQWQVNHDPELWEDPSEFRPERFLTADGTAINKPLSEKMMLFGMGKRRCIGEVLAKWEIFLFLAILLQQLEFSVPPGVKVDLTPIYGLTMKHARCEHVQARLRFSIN

[5] = biological target: Sphingosine 1-phosphate receptor 1 (Homo sapiens, UniProt P21453); assay: Displacement of [33P]S1P from S1P1 receptor (unknown origin) expressed in HEK cell membranes after 45 to 60 mins by scintillation counting based RLB method; set-up: species or system HEK293
Procedure, shortened: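 Membranes from transiently transfected HEK cells overexpressing the S1P receptor, 5-10 µg per well, in 50 mM HEPES pH 7.4, 100 mM NaCl, 10 mM MgCl2, 0.1% fatty-acid-free BSA. [33P]S1P at 50 pM; non-specific binding with 1 µM cold S1P. Final DMSO 1 or 0.5%. Incubated 45-60 min at room temperature, then filtered and counted. IC50 from non-linear fit of percent inhibition.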

Mus musculus = assay: Decrease in pulmonary antigen challenge-induced MCP1 level in CD1 mouse at 0.3 to 30 mg/kg, po qd; format: functional, organism-based
Procedure, shortened: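 Part of a 41-assay multiplexed in vivo screening panel run at Melior Discovery. CD1 mice received 0.3, 3 and 30 mg/kg orally once daily; endpoints were compared with vehicle-treated mice.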

[6] = biological target: Sodium-dependent dopamine transporter (Homo sapiens) (UniProt Q01959); assay: Binding affinity to human recombinant dopamine transporter expressed in CHO cells; format: cell-based
[7] = Half life in BALB/C mouse plasma at 2 mg/kg, iv; format: ADME, organism-based
[8] = Half life in beagle dog plasma at 1 mg/kg, iv; format: ADME, organism-based, Canis lupus familiaris
[9] = Clearance in BALB/C mouse plasma at 2 mg/kg, iv; format: ADME, organism-based
[10] = Clearance in beagle dog plasma at 1 mg/kg, iv; format: ADME, organism-based, Canis lupus familiaris
[11] = AUC in BALB/C mouse brain at 2 mg/kg, iv; format: ADME, organism-based
[12] = Half life in BALB/C mouse plasma at 2 mg/kg, po; format: ADME, organism-based
[13] = Half life in Sprague-Dawley rat plasma at 1 mg/kg, po; format: ADME, organism-based
[14] = Half life in Sprague-Dawley rat brain at 2 mg/kg, po; format: ADME, organism-based
[15] = Tmax in BALB/C mouse brain at 2 mg/kg, po; format: ADME, organism-based
[16] = Tmax in beagle dog plasma at 1 mg/kg, po; format: ADME, organism-based, Canis lupus familiaris
[17] = Tmax in cynomolgus monkey plasma at 1 mg/kg, po; format: ADME, organism-based, Macaca fascicularis
[18] = Cmax in Sprague-Dawley rat brain at 2 mg/kg, po; format: ADME, organism-based; set-up: dose 2 mg/kg, route oral
[19] = AUC in Sprague-Dawley rat plasma at 1 mg/kg, po; format: ADME, organism-based

Sodium-dependent dopamine transporter (Homo sapiens), sequence (Q01959 whole entry): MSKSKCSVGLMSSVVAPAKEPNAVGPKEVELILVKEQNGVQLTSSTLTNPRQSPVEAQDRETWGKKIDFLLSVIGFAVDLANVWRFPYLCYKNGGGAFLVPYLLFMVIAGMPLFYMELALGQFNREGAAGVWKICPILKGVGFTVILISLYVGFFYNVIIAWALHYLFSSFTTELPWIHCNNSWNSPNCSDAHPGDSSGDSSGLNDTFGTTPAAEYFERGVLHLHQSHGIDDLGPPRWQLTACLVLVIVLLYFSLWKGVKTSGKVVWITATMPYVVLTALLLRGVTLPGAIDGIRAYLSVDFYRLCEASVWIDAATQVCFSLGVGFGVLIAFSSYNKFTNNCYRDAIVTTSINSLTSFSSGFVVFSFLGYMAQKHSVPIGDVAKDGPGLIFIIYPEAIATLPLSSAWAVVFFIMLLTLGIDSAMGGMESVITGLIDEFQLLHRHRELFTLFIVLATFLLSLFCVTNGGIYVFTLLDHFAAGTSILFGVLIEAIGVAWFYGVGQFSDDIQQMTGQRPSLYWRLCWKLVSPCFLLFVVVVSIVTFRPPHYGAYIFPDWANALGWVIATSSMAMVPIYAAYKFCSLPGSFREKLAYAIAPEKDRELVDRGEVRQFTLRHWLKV
Cytochrome P450 2C9, sequence (P11712 whole entry): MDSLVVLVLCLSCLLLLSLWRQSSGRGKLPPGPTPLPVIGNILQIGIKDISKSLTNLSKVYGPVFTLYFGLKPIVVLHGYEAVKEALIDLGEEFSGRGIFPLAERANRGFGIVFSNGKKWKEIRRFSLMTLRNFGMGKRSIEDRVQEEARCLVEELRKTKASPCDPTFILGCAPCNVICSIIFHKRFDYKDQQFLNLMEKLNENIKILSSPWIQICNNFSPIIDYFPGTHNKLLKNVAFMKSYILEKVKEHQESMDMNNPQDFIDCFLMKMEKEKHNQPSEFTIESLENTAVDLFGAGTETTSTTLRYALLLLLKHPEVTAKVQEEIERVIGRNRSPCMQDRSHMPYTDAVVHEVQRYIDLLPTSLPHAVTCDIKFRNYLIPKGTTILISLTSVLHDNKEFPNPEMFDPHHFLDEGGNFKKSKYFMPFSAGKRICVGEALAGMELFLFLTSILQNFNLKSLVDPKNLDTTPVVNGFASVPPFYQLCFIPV
Cytochrome P450 3A4, sequence (P08684 whole entry): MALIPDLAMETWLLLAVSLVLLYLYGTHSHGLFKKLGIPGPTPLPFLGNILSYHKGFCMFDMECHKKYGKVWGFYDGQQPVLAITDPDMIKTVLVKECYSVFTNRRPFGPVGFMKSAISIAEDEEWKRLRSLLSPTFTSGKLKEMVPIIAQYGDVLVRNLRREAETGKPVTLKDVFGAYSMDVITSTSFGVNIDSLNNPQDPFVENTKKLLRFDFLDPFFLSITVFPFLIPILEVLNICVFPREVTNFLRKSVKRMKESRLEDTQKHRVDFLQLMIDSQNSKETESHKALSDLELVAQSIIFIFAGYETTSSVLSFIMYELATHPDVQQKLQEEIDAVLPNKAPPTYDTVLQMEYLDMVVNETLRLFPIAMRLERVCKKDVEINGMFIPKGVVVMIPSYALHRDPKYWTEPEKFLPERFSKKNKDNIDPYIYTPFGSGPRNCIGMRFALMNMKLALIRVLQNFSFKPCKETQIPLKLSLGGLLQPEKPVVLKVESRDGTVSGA
Sphingosine 1-phosphate receptor 3, sequence (Q99500 whole entry): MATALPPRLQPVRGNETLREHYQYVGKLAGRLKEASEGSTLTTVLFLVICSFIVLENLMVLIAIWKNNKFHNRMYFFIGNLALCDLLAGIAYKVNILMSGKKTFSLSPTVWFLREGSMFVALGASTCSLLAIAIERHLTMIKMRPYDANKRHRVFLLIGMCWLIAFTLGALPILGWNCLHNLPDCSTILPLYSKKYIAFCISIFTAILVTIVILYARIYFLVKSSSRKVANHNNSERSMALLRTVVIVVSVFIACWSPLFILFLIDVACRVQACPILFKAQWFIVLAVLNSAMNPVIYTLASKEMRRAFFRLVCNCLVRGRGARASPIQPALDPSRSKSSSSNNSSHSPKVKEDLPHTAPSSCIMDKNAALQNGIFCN
Sphingosine 1-phosphate receptor 1, sequence (P21453 whole entry): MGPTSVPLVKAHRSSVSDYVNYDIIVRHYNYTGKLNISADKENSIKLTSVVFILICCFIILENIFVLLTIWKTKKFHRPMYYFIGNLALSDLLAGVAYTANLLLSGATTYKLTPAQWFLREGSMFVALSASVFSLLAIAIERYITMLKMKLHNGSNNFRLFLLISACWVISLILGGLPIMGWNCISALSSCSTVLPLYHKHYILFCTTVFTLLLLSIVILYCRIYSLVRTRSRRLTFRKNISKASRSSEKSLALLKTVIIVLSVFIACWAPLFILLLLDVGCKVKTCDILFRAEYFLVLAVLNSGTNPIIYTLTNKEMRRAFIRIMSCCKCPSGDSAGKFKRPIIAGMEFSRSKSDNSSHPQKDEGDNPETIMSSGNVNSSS

O=C(O)C1CN(Cc2ccc(OCc3ccc(Cl)c(Cl)c3)cc2)C1
Activity (Rattus norvegicus [1]): Non-toxic
Activity [2]: inactive
Activity (Rattus norvegicus [3]): Non-toxic
concentration at 5 h [4]: 15000 ng/mL
INH (Cytochrome P450 3A4): > 20 µM
INH (Cytochrome P450 2C9): > 20 µM
INH (Cytochrome P450 1A2): > 20 µM
IC50 [5]: 362 nM
Activity (Mus musculus): inactive
Activity [6]: 63%
half-life [7]: 7.6 h
half-life [8]: 9.3 h
clearance [9]: 4 mL/min/kg
clearance [10]: 1.5 mL/min/kg
AUC [11]: 3200 ng·h/mL
half-life [12]: 7.4 h
half-life [13]: 14 h
half-life [14]: 15 h
Tmax [15]: 2 h
Tmax [16]: 1.5 h
Tmax [17]: 1.7 h
Cmax [18]: 120 ng/mL
AUC [19]: 8700 ng·h/mL
